Bioassay records from PubChem.
OX1R antag-1: human HCRTR1 antagonism; O43613; CHO/OX1R cells, Fluo-8 calcium fluorescence, orexin A; inhibition, % at 5 µM; 0.43% of 330,000 active;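 active = inhibition above its plate's threshold, mean inhibition of all tested compounds on the plate plus 3 SD, cut at about 37% in these data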;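 note: 0% = orexin A challenge wells and 100% = SB-334867-A antagonist wells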
TAAR1 antag: human TAAR1 antagonism; Q96RJ0; inhibition, % at 3 µM; 1.5% of 360,000 active; CHO RD-HGA16 TAAR1, Fluo-8 calcium fluorescence, antagonist; AID 624466;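 active = inhibition above a per-plate cutoff, the mean inhibition of test compounds on that plate plus 3 SD, cut at about 49% in these data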;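 note: 0% = DMSO plus EC80 beta-PEA response and 100% = DMSO alone without agonist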
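Test system: hTAAR1-expressing CHO RD-HGA16 cells, Gα16-coupled; Probe or stimulus: EC80 β-phenethylamine stimulus; Compound dosing: single nominal final test compound concentration of 3 µM; Timing: 140 s kinetic read after compound, 140 s after agonist; Signal: Fluo-8 calcium-sensitive fluorescence; Measure: % inhibition of agonist calcium response; Controls: DMSO and EC80 PEA controls.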
OX1R antag-2: antagonists of human orexin 1 receptor (OX1R); O43613; OX1R-expressing cells, FRET antagonist read-out; inhibition, % at 6.6 µM; 1.8% of 330,000 active; in the data active = inhibition mostly above about 38%, no sharp cut-off; inactive = mostly below about 40%;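 note: 0% = agonist challenge alone and 100% = reference antagonist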
CHO parental Ca: counter-screen for OX1R antagonists: effect in parental CHO cells; 0.63% of 330,000 active; parental CHO-K1, ATP-induced calcium, Fluo-8 fluorescence; inhibition, % at 5.6 µM;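 active = inhibition above that plate's mean sample inhibition plus 3 SD, cut at about 26% in these data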;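 note: 0% = ATP-challenged DMSO wells and 100% = DMSO wells without ATP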
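Assay system: parental CHO cells; Read-out basis: percent inhibition of ATP-evoked calcium rise, normalized to controls; Benchmarks: ATP and no-ATP DMSO wells; Compound dosing: single nominal dose of 5.6 µM per compound; Signal: Fluo-8 calcium dye fluorescence; Also added: ATP as calcium-mobilizing challenge; Repeats: singlicate.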
TAAR1 ag: agonists of human TAAR1; Q96RJ0; 0.99% of 360,000 active; activation, % at 3 µM; CHO RD-HGA16 TAAR1, Fluo-8 calcium fluorescence; vehicle wells 0%, saturating PEA agonist 100%;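 active = activation above the mean activation of all test compounds in the run plus 3 SD, cut at about 38% in these data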
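Repeats: no replicates (n 1) | Material: CHO-derived RD-HGA16 cells with stable Gα16 and human TAAR1 | Technique: Kinetic Fluo-8 calcium fluorescence | Schedule: 17-24 h seeding, 75 min 37 °C dye, 30 min RT | Evaluation: % activation from peak over basal fluorescence ratio, DMSO-to-PEA scaled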
NTR1 ag: activates human neurotensin receptor 1 | NTR1-U2OS beta-arrestin-GFP spot imaging, agonist mode | AID 493036 | activation, % at 20 µM | 0.17% of 330,000 active;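 active = activation at or above 40% of the spot to cytoplasm intensity ratio, with at least 20 cells analyzed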;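 note: 0% = DMSO without peptide and 100% = 100 nM NTR1 peptide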
Target sequence (P30989 whole entry, looked up): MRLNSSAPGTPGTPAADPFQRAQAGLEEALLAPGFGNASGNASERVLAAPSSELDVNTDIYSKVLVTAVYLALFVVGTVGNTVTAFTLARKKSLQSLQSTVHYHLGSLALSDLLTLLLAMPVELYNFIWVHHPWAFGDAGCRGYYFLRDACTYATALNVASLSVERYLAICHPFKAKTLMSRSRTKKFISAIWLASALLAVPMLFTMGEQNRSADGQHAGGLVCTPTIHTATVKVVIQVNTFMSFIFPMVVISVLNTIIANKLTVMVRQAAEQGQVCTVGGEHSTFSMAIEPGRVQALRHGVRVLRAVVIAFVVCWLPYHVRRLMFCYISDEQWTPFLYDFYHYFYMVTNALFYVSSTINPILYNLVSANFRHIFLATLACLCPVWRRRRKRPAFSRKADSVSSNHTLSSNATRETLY
Active calls of the source: *. Only some compounds are listed: those with a hit (about 4% of all), similar ones and a draw of the others.

`CC1CC(C)CN(C(=O)c2ccc3c(c2)N(Cc2ccccc2)CCS3)C1` (stereo not given) gave OX1R antag-1 -30.2, OX1R antag-2 14.8, CHO parental Ca 47.0* and NTR1 ag 6.1.
For O=C(CNC(=O)c1cc(Cl)cc([N+](=O)[O-])c1)OCC(=O)N1CCCCC1 the results were OX1R antag-1 -6.5, TAAR1 antag -0.5, OX1R antag-2 40.9*, CHO parental Ca -16.8, TAAR1 ag -0.1 and NTR1 ag 4.5.
COC(=O)c1c(NC(=O)C2CCCCC2)sc2c1CC(C)(C)NC2(C)C was read as OX1R antag-1 -28.5, TAAR1 antag -3.5, OX1R antag-2 14.3, CHO parental Ca -5.7, TAAR1 ag 15.4 and NTR1 ag 3.0.
Screening Nc1c(N2CCCC2)cc(Cl)c2nonc12 returned OX1R antag-1 4.4, OX1R antag-2 39.6*, CHO parental Ca 3.7 and NTR1 ag -1.4.
Screening CN(C)CCCN(C(=O)c1ccc([N+](=O)[O-])s1)c1nc2cc3c(cc2s1)OCCO3 returned OX1R antag-1 -22.8, TAAR1 antag -0.7, OX1R antag-2 78.2*, CHO parental Ca -11.9, TAAR1 ag 9.7 and NTR1 ag -0.8.
COc1ccc(C(=O)NC(=S)NNC(=O)c2ccc(NC(C)=O)cc2)cc1Br was read as OX1R antag-1 -32.6, TAAR1 antag -7.1, OX1R antag-2 11.0, CHO parental Ca -22.5, TAAR1 ag 10.4 and NTR1 ag -0.7.
Screening COc1cc(OC)cc(-c2cc(N)n(S(=O)(=O)c3cccc4nsnc34)n2)c1 returned OX1R antag-1 16.5, TAAR1 antag -4.6, OX1R antag-2 48.7*, CHO parental Ca 4.4, TAAR1 ag 3.6 and NTR1 ag 0.8.
Screening O=C(Cn1nnc(-c2ccccc2)n1)NNC(=O)c1ccco1 returned OX1R antag-1 -10.2, TAAR1 antag -21.6, OX1R antag-2 8.7, CHO parental Ca 11.1, TAAR1 ag 1.8 and NTR1 ag -0.9.
Screening O=C(Cc1ccccc1)Nc1ccc(C(=O)Nc2ccc(O)cc2)cc1 returned OX1R antag-1 1.4, TAAR1 antag 25.0, OX1R antag-2 6.2, CHO parental Ca 10.0, TAAR1 ag 3.5 and NTR1 ag -0.1.
For O=c1cc(CN2CCC(Cc3ccccc3)CC2)nc2sccn12 the results were OX1R antag-1 -11.4, TAAR1 antag 3.2, OX1R antag-2 36.9, CHO parental Ca -5.8, TAAR1 ag -0.8 and NTR1 ag -0.4.
`O=C(/C=C/c1ccc([N+](=O)[O-])cc1)OCC(=O)N1CCCC1` gave OX1R antag-1 -14.3, TAAR1 antag -19.5, OX1R antag-2 44.9*, CHO parental Ca -16.9, TAAR1 ag 2.9 and NTR1 ag -0.8.
Cc1ccccc1OCC(=O)N(Cc1nc(-c2ccccc2)no1)C(C)C was read as OX1R antag-1 5.4, TAAR1 antag 3.3, OX1R antag-2 61.7*, CHO parental Ca 24.6, TAAR1 ag 2.0 and NTR1 ag 2.1.
`COc1ccc(-c2nc(CSCC(=O)N3CCC(C(N)=O)CC3)c(C)o2)cc1OC` gave OX1R antag-1 -8.6, TAAR1 antag 9.5, OX1R antag-2 2.9, CHO parental Ca -10.7, TAAR1 ag 0.1 and NTR1 ag 0.4.
O=C(c1ccc([N+](=O)[O-])cc1)N1CCN(c2ncccn2)CC1 was read as OX1R antag-1 -2.8, TAAR1 antag -5.2, OX1R antag-2 27.0, CHO parental Ca -5.0, TAAR1 ag -0.4 and NTR1 ag 0.9.
`O=C(COC(=O)c1ccc(Cl)nc1)Nc1ccc2c(c1)OCCO2` gave OX1R antag-1 -10.4, TAAR1 antag -8.6, OX1R antag-2 4.9, CHO parental Ca -18.5, TAAR1 ag -1.1 and NTR1 ag -1.3.
CCOC(=O)c1c(NC(=O)CSc2nc3ccccc3s2)sc(C(C)=O)c1C was read as OX1R antag-1 -10.9, TAAR1 antag -9.9, OX1R antag-2 33.5, CHO parental Ca 36.2*, TAAR1 ag 3.9 and NTR1 ag 2.3.
Screening O=c1c2ccccc2sn1-c1cccc(Cl)c1 returned TAAR1 antag 21.8 and TAAR1 ag 38.5*.
C[C@H]1[C@H](c2ccccc2)Oc2cccc(N3CCCC3)c2S(=O)(=O)N1Cc1cccc(F)c1 was read as TAAR1 antag -25.4 and TAAR1 ag 1.2.
CC(=O)C1=C(C)N(Cc2ccc(F)cc2)C(=S)NC1c1cccc(Br)c1 (stereo not given) was read as TAAR1 antag 44.2 and TAAR1 ag -0.1.
CCOc1ncccc1C(=O)Nc1cc2c(cc1Br)OCCO2 was read as OX1R antag-1 21.6, TAAR1 antag -20.8, OX1R antag-2 39.8*, CHO parental Ca -30.4, TAAR1 ag 7.0 and NTR1 ag 7.3.
For Fc1cccc2sc(Nc3nnc(-c4ccco4)o3)nc12 the results were OX1R antag-1 29.4, TAAR1 antag 2.6, OX1R antag-2 43.6, CHO parental Ca 41.2*, TAAR1 ag 4.2 and NTR1 ag 3.4.
For Cc1ccc2nc(/C(C#N)=C\c3cc(C)n(-c4cccc([N+](=O)[O-])c4)c3C)[nH]c2c1 the results were OX1R antag-1 -1.8, TAAR1 antag 27.6, OX1R antag-2 58.7*, CHO parental Ca 1.7, TAAR1 ag 8.7 and NTR1 ag 1.4.
`CN(CC(=O)N1CCN(C2CCCCC2)CC1)S(=O)(=O)c1cccc2nsnc12` gave OX1R antag-1 3.2, TAAR1 antag 2.6, OX1R antag-2 30.6, CHO parental Ca -4.9, TAAR1 ag 0.0 and NTR1 ag 1.3.
Screening CS(=O)(=O)Nc1ccccc1C(=O)OCC(=O)N1CCC(c2ccccc2)=N1 returned OX1R antag-1 7.8, TAAR1 antag 8.2, OX1R antag-2 62.8*, CHO parental Ca -3.8, TAAR1 ag 14.2 and NTR1 ag -0.4.
O=C(COC(=O)c1cc([N+](=O)[O-])ccc1N1CCOCC1)Nc1ccc(Cl)cn1 was read as OX1R antag-1 -21.5, TAAR1 antag 3.9, OX1R antag-2 51.9*, CHO parental Ca -15.2, TAAR1 ag 4.3 and NTR1 ag 1.2.
Screening CCOc1ncccc1C(=O)Nc1nnc(C2CC2)s1 returned OX1R antag-1 8.9, TAAR1 antag 4.8, OX1R antag-2 73.9*, CHO parental Ca -11.9, TAAR1 ag 2.8 and NTR1 ag 2.3.
For C[C@H]1CCCCO[C@@H](CN(C)CC2CC2)[C@@H](C)CN([C@@H](C)CO)C(=O)c2cc(NS(=O)(=O)c3ccccc3)ccc2O1 the results were TAAR1 antag -0.7 and TAAR1 ag -0.6.
O=C(CSc1ccc(-c2ccc(F)cc2)nn1)NC1CCCCC1 was read as OX1R antag-1 3.6, TAAR1 antag -15.7, OX1R antag-2 16.6, CHO parental Ca -14.4, TAAR1 ag 2.0 and NTR1 ag -0.5.
`COc1ccccc1N(CC(=O)NCCSCc1ccccc1)S(=O)(=O)c1ccccc1` gave TAAR1 antag 65.2* and TAAR1 ag 7.3.
`Cc1ccc(C(=O)Nc2ccc3c(c2)C(=O)N(CC2CCCO2)C3=O)cc1` (stereo not given) gave OX1R antag-1 8.8, TAAR1 antag -12.0, OX1R antag-2 9.7, CHO parental Ca -10.0, TAAR1 ag 3.3 and NTR1 ag 1.5.
